The values below come from PubChem BioAssay AID1885 (Broad Institute, 2009).

Hit rate of the full screen: of about 300,000 compounds, about 4,400 (1.5%) were called active. What follows is part of a selection rich in actives, with near analogues and random picks from the rest. A number with no mark means an inactive call.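 How the source made its calls: active means mean inhibition across valid replicates above about 55% (limit read from the data); inconclusive means mean below that limit but half or more replicates reach it; inactive means mean below it, under half of replicates reach it.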

The assay in a line: inhibitors of intracellular T. cruzi growth, primary screen, luminescence, NIH3T3 host cells (AID 1885).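 Further: signal also drops with host cell toxicity which is not excluded here; 0% = plate median of DMSO wells and 100% = zero luminescence signal; higher percent means less beta-gal luminescence so fewer parasites.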 The conditions noted are these: T. cruzi beta-gal in NIH3T3, luminescence, 90 h; active compounds read high; concentration not given here. Put shortly:
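Assay system: NIH/3T3 host cells with β-galactosidase reporter T. cruzi; input: 5,000 host fibroblasts per well; compound: single 50 nL compound addition per well in DMSO; timing: ≥90 h infection period, 3 h prior cell attachment; measured by: GalScreen β-gal luminescence, detergent lysis, 60 min; evaluation: percent inhibition of parasite-derived β-gal signal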
As a reminder, the inhibition is the drop in the measured response relative to a control, in per cent. As to `COc1ccc(/C=C/C(=O)Nc2c(C)nn(C)c2C)cc1COc1ccc(Br)cc1`, the inhibition is 30.9%. As for `COc1ccc(-c2ccc(Nc3ccc(S(=O)(=O)N4CCCC4)cc3)nn2)cc1OC`, the inhibition was 14.2%. With `O=C(NNS(=O)(=O)c1ccc(F)cc1)C1CCCCC1`, the inhibition was -13.6%. The same measure for `COc1ccc2oc(=O)cc(CN3CCOCC3)c2c1`: -6.42%. To `CCNS(=O)(=O)c1ccc(NC(=O)Nc2cccc(C(F)(F)F)c2)cc1` belongs 61.3% (active); to `O=C(O)c1ccn(COc2ccc(Br)cc2)n1`, -13.4%.

For `Cc1ccc(C(C)(C)C)c(OCCCCN2CCCC2)c1`, the inhibition was 27.7%. The same measure for `CCN1C(=O)[C@H]2[C@@H](c3ccc(-c4ccc(OC)cc4)cc3)N[C@@](Cc3ccccc3)(C(=O)OC)[C@H]2C1=O`: -3.65%; for `Cc1ccc(C)c(N2CCN(C(=O)CCCCCn3c(=S)[nH]c4ccc(N5CCOCC5)cc4c3=O)CC2)c1`: 56.8% (active). The same measure for `Cc1ccc(OCCC(=O)OCC(=O)N2c3ccccc3NC(=O)C2(C)C)cc1`: -1.24%; for `O=C(CSc1ncccn1)NCCc1ccccc1`: -13.3%. With `CCCCCOc1ccc(CSC2=NCCN2)cc1[N+](=O)[O-]`, the inhibition is 59.6% (active).

Consider `Cc1ccc(N=C2SCCCN2C(=O)c2cccc(N3C(=O)CCC3=O)c2)cc1Cl`, for which the inhibition was 35.8%. As for `CCN(CC)CCCSc1nc2ccccc2s1`, the inhibition is 69.6% (active). `O=C(NC1CCCCC1)C1CC(=O)N(CCc2ccccc2)C1` (configuration not stated): the inhibition was -16.2%. The same measure for `Cc1ccc(CN(Cc2cccnc2)C(=S)Nc2cccc(Cl)c2C)cc1`: 3%; for `COc1ccc(CN2CCCC(C(=O)c3ccc(Cl)cc3)C2)cc1Cn1cncn1` (configuration not stated): 67.8% (active); for `O=C(CSc1ccc(-c2ccc(Br)cc2)nn1)NCC1CCCO1` (configuration not stated): -13.2%. To `Cc1cc(-n2nc(C)cc2C)n2nc(C)c(-c3ccccc3)c2n1` belongs 14.4%; to `CN(C)CCN(C(=O)C1CCCCC1)c1nc2cc3c(cc2s1)OCO3`, 28.7%; to `OC(COc1ccc(Br)cc1)CN1CCCC1` (configuration not stated), 10.2%. To `Cc1nn(C)c(C)c1CN(C(=O)CCc1nnc(Cc2c[nH]c3ccccc23)o1)C(C)C` belongs 9.23%; to `CC(Nc1nc(N2CCN(CCO)CC2)nc2ccccc12)c1ccccc1` (configuration not stated), -7.35%; to `COc1ccc(N2CCC(CNC(=S)Nc3c(C)cccc3C)C2)cc1` (configuration not stated), 55.3% (active). As for `Oc1ccc2ccccc2c1N=Nc1nccs1`, the inhibition is 71.1% (active). As to `CCN(CC(=O)Nc1cc(Cl)ccc1C)C(=O)CSCc1ccc(C)cc1`, the inhibition was 7.73%.

Take `CSc1cccc(NC(=S)N(Cc2ccccc2)Cc2ccccn2)c1`: the inhibition was 2.49%. To `FC(F)Oc1ccccc1NC(=S)Nc1cccc(Cl)c1Cl` belongs 0.408%; to `CCc1noc(C)c1C(=O)Oc1ccc(N(C)S(=O)(=O)c2ccc(C)c(C)c2)cc1`, 31%. The same measure for `CCCNC(=O)CCc1c(C)nc2c(c(C)nn2-c2ccccc2)c1C`: 28%; for `Cc1nc([N+](=O)[O-])nn1C12CC3CC(CC(Br)(C3)C1)C2`: 59.3% (active). The same measure for `NC(=S)N/N=C/c1coc2cc(Cl)ccc2c1=O`: -10.9%. `COC(=O)C1=C(C)Nc2ncnn2C1c1cccnc1` (configuration not stated): the inhibition is 17.7%. The same measure for `CCOC(=O)c1cnc(-n2nc(C)cc2C)nc1Nc1cccc(C(C)=O)c1`: -12.3%; for `CN=c1scc(-c2cc(OC)ccc2OC)n1/N=C/c1c(C)[nH]c2ccccc12`: 73.4% (active); for `CC(C)c1nc(SCC(=O)NC(=O)NC(C)(C)C)n[nH]1`: -2.85%.

Consider `Cc1nnc(N/N=C/C2CC=CCC2)[nH]c1=O` (configuration not stated), for which the inhibition is 0.195%.

`CC[C@@]12C(=O)N(c3ccccc3)C(=O)N1[C@H](c1ccc(Br)cc1)[C@@H]1C(=O)N(C(C)(C)C)C(=O)[C@@H]12`: the inhibition was 1.35%. For the compound `Cc1ccc2nc(NC(=O)C3CSC4(C)CCC(=O)N34)sc2c1` (configuration not stated), the inhibition is -3.69%. To `Cc1ccn(C(CC(=O)c2ccc(Br)cc2)C(=O)O)n1` (configuration not stated) belongs -6.81%. The same measure for `COc1ccc(/C=C/C(=O)NC(=S)NN2CCCCC2c2cccnc2)cc1` (configuration not stated): 42.1%; for `O=C(NC1CCN(Cc2ccccc2)CC1)c1ccc(Oc2cc(Cl)cc(Cl)c2)o1`: 44.9%; for `COc1ccc(C2CC(c3ccccc3)=NN2C(=O)c2ccc(Cl)c([N+](=O)[O-])c2)cc1` (configuration not stated): 54.8% (active). For the compound `O=C(/C=C/c1ccc(OCc2c(F)cccc2Cl)cc1)N1CCOCC1`, the inhibition was 16.6%. The same measure for `CC(C)=NN1C(=O)c2ccccc2NC1(C)C`: -9.69%; for `O=C(CCC1CCCN(Cc2ccc(O)c(Cl)c2)C1)NCc1ccccc1F` (configuration not stated): 65.4% (active); for `O=C(Nc1ccccc1C(=O)Nc1ccncc1)c1ccc([N+](=O)[O-])cc1`: 31.4%. To `COc1ccc(OCc2cc(C(=O)NCC3(C)COC3)no2)c(Cl)c1` belongs -0.702%; to `O=C(CSc1ccccn1)N1CCN(S(=O)(=O)c2ccc(Cl)cc2)CC1`, -3.29%. The same measure for `O=C(Nc1ccc(F)c([N+](=O)[O-])c1)C1CC(=O)N(Cc2ccccc2)C1` (configuration not stated): 11.3%.

Consider `CC(C)COC(=O)c1ccc(NC(=O)C2C3C=CC(C3)C2C(=O)O)cc1` (configuration not stated), for which the inhibition was 1.59%. To `CCOc1ncccc1C(=O)NNC(=O)c1cccc(S(=O)(=O)Nc2ccccc2OC)c1` belongs 0.733%; to `CS(=O)(=O)N(CC(=O)N1CCc2ccccc2C1)c1ccc(Br)cc1`, 17.3%.

Regarding `CC(C)(C)NC(=O)Cn1cnc([N+](=O)[O-])n1`, the inhibition was 50.4%. To `CSCCC(NC(=O)c1ccco1)C(=O)Nc1cc(C)ccn1` (configuration not stated) belongs -2.39%; to `COc1ccc(C(C)=O)cc1COc1ccc(Cl)c(C)c1`, 14.6%; to `O=C(Cc1nc2ccccc2[nH]c1=O)c1ccc(Cl)cc1`, 0.565%. For `OC(CNCC1CCCO1)Cn1c2ccc(Br)cc2c2cc(Br)ccc21` (configuration not stated), the inhibition was 55.2% (active). To `CCc1cccc(C)c1NC(=O)COC(=O)CNC(=O)c1cccs1` belongs -15.5%. The same measure for `CCc1cc(C(N)=O)c(NC(=O)c2ccc(OC)cc2)s1`: 15.5%; for `Cc1nc(Nc2ccccc2F)c2nnn(Cc3ccccc3Cl)c2n1`: -8.04%; for `CC1CCC2CCCCC2N1C(=O)c1cc([N+](=O)[O-])cc([N+](=O)[O-])c1` (configuration not stated): 56% (active).

As to `COc1cccc(NC(=S)N(CCc2c(C)[nH]c3ccccc23)Cc2ccco2)c1`, the inhibition is 18.1%.

With `O=C(COC(=O)/C=C/c1ccc(OC(F)F)cc1)NC1CCCCC1`, the inhibition is -1.87%.

Regarding `CC(OC(=O)C1CC(=O)N(Cc2ccccc2)C1)C(=O)Nc1ccccc1[N+](=O)[O-]` (configuration not stated), the inhibition is -2.86%.

Take `O=C(CSc1ccc(-c2ccc(-n3cccn3)cc2)nn1)Nc1ccc([N+](=O)[O-])cc1`: the inhibition was -0.835%. The same measure for `CC(=O)c1ccc(S(=O)(=O)N2CCN(C(=O)/C=C/c3ccc4ccccc4n3)CC2)cc1`: 20.6%; for `CCN(CC)P(=O)(Nc1ccc(SC(F)F)cc1)c1ccc(N(C)C)cc1NC(=O)c1ccco1` (configuration not stated): 68.4% (active); for `CC(C)CN(C(=O)COC(=O)c1ccc(Cl)c(N)c1)c1c(N)n(Cc2ccccc2)c(=O)[nH]c1=O`: 10.2%. To `O=c1[nH]c(CN2CCOCC2)nc2cc(Cl)ccc12` belongs -13.1%; to `O=C(Nc1cc2c3c(c1)C1CCCC1CN3CC1CCCC21)c1ccc([N+](=O)[O-])cc1` (configuration not stated), 82.1% (active); to `O=S(=O)(ON(c1ccccc1)S(=O)(=O)c1ccccc1)c1ccccc1`, -3.86%. To `Cc1ccccc1C(=O)NCC(c1ccco1)N1CCc2ccccc21` (configuration not stated) belongs 12%; to `CCCOc1ccc(C(=O)C(CCC(CNCC)C(=O)c2ccc(OCCC)cc2)CNCC)cc1` (configuration not stated), 56% (active); to `COc1ccc(C[C@H]2CN3C(=NC[C@H]3C)N2CCNC(=O)CCC2CCCCC2)cc1`, -4.54%. For the compound `COc1cc(/C=C2\CCCc3c2nc2ccccc2c3C(=O)O)cc(Cl)c1O`, the inhibition was 6.47%. The same measure for `O=C(CNS(=O)(=O)c1ccccc1)N1CCN(C(=O)c2ccco2)CC1`: -1.99%; for `Cc1ccc(C(=O)OC(C)CN2CCOCC2)cc1` (configuration not stated): -11.2%. To `O=C(O)CCn1c(O)c(C=C2N=c3ccccc3=N2)sc1=S` belongs -24.7%; to `Cc1cccc(OCC(O)CN2CCN(CCN3C(=O)c4cccc5cccc(c45)C3=O)CC2)c1C` (configuration not stated), 67.1% (active); to `COc1cccc(C(=O)Nc2cc3c(cc2Br)OCCCO3)c1`, 11.1%. The same measure for `COc1ccc2cc(S(=O)(=O)Nc3ccccn3)ccc2c1`: 4.63%. For `Cc1cc(OCC(=O)NC2CCN(C)CC2)ccc1[N+](=O)[O-]`, the inhibition is 49.2%.

On to `Cc1occc1C(=O)NNC(=S)NCC(C)C`, for which the inhibition is -18.5%. For `CCC(Oc1ccccc1)C(=O)NCc1cccnc1` (configuration not stated), the inhibition was -4.42%.

For `Cc1cccc(C(=O)OC(C)CN2CCN(C)CC2)c1` (configuration not stated), the inhibition is 56.8% (active). As for `N#CCN(C(=O)COC(=O)C1CC2CCCC(C1)C2=O)c1ccccc1` (configuration not stated), the inhibition is -10.6%.

On to `Cc1nc2nc(CSc3nc4ccccc4s3)cc(=O)n2[nH]1`, for which the inhibition was -6.18%. To `Oc1c(CN2CCN(c3ccc(F)cc3)CC2)cc(Cl)c2cccnc12` belongs 59.9% (active); to `CC(C)CCN1CCN(Cc2cn[nH]c2C2CCCCC2)CC1CCO` (configuration not stated), 24.3%. Take `C1CC1Cc1noc(CN2CCN(CC3CC3)CC2)n1`: the inhibition was 1.1%. As for `CNC(=O)C(=O)N/N=C/c1ccccn1`, the inhibition was -8.15%.
